Source: ChEMBL document CHEMBL1129639, “Synthesis and cardiotonic activity of novel pyrimidine derivatives: crystallographic and quantum chemical studies” (J Med Chem, 1996)

What was measured:
[1] = species on record: Cavia porcellus; assay: Inotropic effect in electrically driven left atrium from reserpine-treated guinea pigs at concentration of 3 x 10E-6 M; format: functional, Cardiac atrium
Procedure, shortened: (§1)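 Electrically driven left atrium from reserpine-treated guinea pigs (tyramine-unresponsive), 29 °C, pH 7.5, resting tension […], 90 min equilibration. Compound dissolved in DMSO and added cumulatively, 5 min per step. Where used, adenosine deaminase was preincubated 20 min, and basal force was taken after ADA addition. Developed tension given as % change over control. Mean ± SEM of six assays.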

[2] = species on record: Cavia porcellus; assay: Ionotropic Response to 8-Phenyltheophylline (3 x 10E-5 M) in Electrically driven Left atrium from Resperpine-Treated Guinea pigs at the concentration of 3 x 10E-5 M; format: functional, Cardiac atrium
Procedure, shortened: (§2)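 Guinea pigs pretreated with reserpine (2 mg/kg ip) 48 and 24 h before sacrifice; atria unresponsive to tyramine (2 µg/mL) used. Left atrium electrically driven, in oxygenated salt solution (95% O2/5% CO2, pH 7.5, 29 °C), resting tension […], isometric developed tension. 90 min equilibration; test agent present while cumulative 8-phenyltheophylline curves run, 5 min per concentration; % variation from control; mean ± SEM, four assays.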

[3] = species on record: Cavia porcellus; assay: Inotropic effect in electrically driven left atrium from reserpine-treated guinea pigs at concentration of 3 x 10E-4 M; format: functional, Cardiac atrium; procedure, shortened: as §1
[4] = species on record: Cavia porcellus; assay: Effect on the contractile force of spontaneously beating atria from Reserpine-treated guinea pigs as percentage variation from the control at concentration of 3 x 10E-4 M; format: functional
Procedure, shortened: (§3)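 Atria from reserpine-treated guinea pigs (reserpine 2 mg/kg ip, 48 and 24 h before death; only tyramine-unresponsive preparations used). Bath solution at 29 °C, gassed 95% O2/5% CO2, pH 7.5, resting tension […]. After 90 min equilibration, compound added cumulatively, 5 min per concentration. Isometric developed-tension amplitude or beating rate given as % variation from untreated control. Mean ± SEM, 6-10 assays.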

[5] = species on record: Cavia porcellus; assay: Ionotropic Response to 8-Phenyltheophylline (10e-5 M)in Electrically driven Left atrium from Resperpine-Treated Guinea pigs at the concentration of 3 x 10E-5 M; format: functional, Cardiac atrium
Procedure, shortened: (§4)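 Electrically driven left atrium from reserpine-treated guinea pigs, 29 °C, pH 7.5. Cumulative 8-phenyltheophylline concentration-effect curves were run without or with 3 × 10^-5 to 3 × 10^-4 M test compound (DMSO). Developed tension given as % variation from control. Mean ± SEM of four assays from four experiments; Student's t-test against the 8-phenyltheophylline-only atrium.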

[6] = species on record: Cavia porcellus; assay: Effect on the contractile force of spontaneously beating atria from Reserpine-treated guinea pigs as percentage variation from the control at concentration of 10E-6 M; format: functional; procedure, shortened: as §3
[7] = species on record: Cavia porcellus; assay: Ionotropic Response to 8-Phenyltheophylline in Electrically driven Left atrium from Resperpine-Treated Guinea pigs at the concentration of 3 x 10E-4 M; format: functional, Cardiac atrium; procedure, shortened: as §2
[8] = species on record: Cavia porcellus; assay: Ionotropic Response to 8-Phenyltheophylline (10e-5 M) in Electrically driven Left atrium from Resperpine-Treated Guinea pigs at the concentration of 10E-4 M; format: functional, Cardiac atrium; procedure, shortened: as §4
[9] = species on record: Cavia porcellus; assay: Ionotropic Response to 8-Phenyltheophylline (10E-5) in Electrically driven Left atrium from Resperpine-Treated Guinea pigs at the concentration of 3 x 10E-4 M; format: functional, Cardiac atrium; procedure, shortened: as §4
[10] = species on record: Cavia porcellus; assay: Ionotropic Response to 8-Phenyltheophylline (10e-4 M) in Electrically driven Left atrium from Resperpine-Treated Guinea pigs at the concentration of 3 x 10E-5 M; format: functional, Cardiac atrium; procedure, shortened: as §4
[11] = species on record: Cavia porcellus; assay: Ionotropic Response to 8-Phenyltheophylline (10e-4 M) in Electrically driven Left atrium from Resperpine-Treated Guinea pigs at the concentration of 10E-4 M; format: functional, Cardiac atrium; procedure, shortened: as §4
[12] = species on record: Cavia porcellus; assay: Inotropic effect in electrically driven left atrium from reserpine-treated guinea pigs at concentration of 3 x 10E-5 M; format: functional, Cardiac atrium; procedure, shortened: as §1
[13] = species on record: Cavia porcellus; assay: Inotropic effect in electrically driven left atrium from reserpine-treated guinea pigs at concentration of 10E-6 M; format: functional, Cardiac atrium; procedure, shortened: as §1
[14] = species on record: Cavia porcellus; assay: Effect on the frequency rate of spontaneously beating atria from Reserpine-treated guinea pigs as percentage variation from the control at concentration of 10E-3 M; format: functional; procedure, shortened: as §3
[15] = species on record: Cavia porcellus; assay: Effect on the contractile force of spontaneously beating atria from Reserpine-treated guinea pigs as percentage variation from the control at concentration of 3 x 10E-5 M; format: functional; procedure, shortened: as §3
[16] = species on record: Cavia porcellus; assay: Ionotropic Response to 8-Phenyltheophylline (10E-4) in Electrically driven Left atrium from Resperpine-Treated Guinea pigs at the concentration of 3 x 10E-4 M; format: functional, Cardiac atrium; procedure, shortened: as §4
[17] = species on record: Cavia porcellus; assay: Effect on the contractile force of spontaneously beating atria from Reserpine treated guinea pigs as percentage variation from the control at concentration of 10E-4 M; format: functional; procedure, shortened: as §3
[18] = species on record: Cavia porcellus; assay: Inotropic effect in electrically driven left atrium from reserpine-treated guinea pigs at concentration of 10E-3 M; format: functional, Cardiac atrium; procedure, shortened: as §1
[19] = species on record: Cavia porcellus; assay: Ionotropic Response to 8-Phenyltheophylline (3 x 10E-6 M) in Electrically driven Left atrium from Resperpine-Treated Guinea pigs at the concentration of 10E-4 M; format: functional, Cardiac atrium; procedure, shortened: as §2
[20] = species on record: Cavia porcellus; assay: Compound was evaluated for its effect on the frequency rate of spontaneously beating atria from Reserpine-treated guinea pigs as percentage variation from the control at concentration of 3 x 10E-5 M; format: functional; procedure, shortened: as §3
[21] = species on record: Cavia porcellus; assay: Ionotropic Response to 8-Phenyltheophylline in Electrically driven Left atrium from Resperpine-Treated Guinea pigs at the concentration of 10E-4 M; format: functional, Cardiac atrium; procedure, shortened: as §2
[22] = species on record: Cavia porcellus; assay: Compound was evaluated for its effect on the frequency rate of spontaneously beating atria from Reserpine-treated guinea pigs as percentage variation from the control at concentration of 3 x 10E-6 M; format: functional; procedure, shortened: as §3
[23] = species on record: Cavia porcellus; assay: Effect on the frequency rate of spontaneously beating atria from Reserpine-treated guinea pigs as percentage variation from the control at concentration of 10E-5 M; format: functional; procedure, shortened: as §3
[24] = species on record: Cavia porcellus; assay: Effect on the frequency rate of spontaneously beating atria from Reserpine-treated guinea pigs as percentage variation from the control at concentration of 10E-4 M; format: functional; procedure, shortened: as §3
[25] = species on record: Cavia porcellus; assay: Ionotropic Response to 8-Phenyltheophylline in Electrically driven Left atrium from Resperpine-Treated Guinea pigs at the concentration of 3 x 10E-5 M; format: functional, Cardiac atrium; procedure, shortened: as §2
[26] = species on record: Cavia porcellus; assay: Inotropic effect in electrically driven left atrium from reserpine-treated guinea pigs at concentration of 10E-5 M; format: functional, Cardiac atrium; procedure, shortened: as §1
[27] = species on record: Cavia porcellus; assay: Effect on the contractile force of spontaneously beating atria from Reserpine-treated guinea pigs as percentage variation from the control at concentration of 10E-3 M; format: functional; procedure, shortened: as §3
[28] = biological target: T1, Adenosine receptor A1 (Cavia porcellus, UniProt P47745); assay: Inhibition of [3H]-CHA binding to Adenosine A1 receptor in guinea pig heart
T1 sequence (P47745 whole entry): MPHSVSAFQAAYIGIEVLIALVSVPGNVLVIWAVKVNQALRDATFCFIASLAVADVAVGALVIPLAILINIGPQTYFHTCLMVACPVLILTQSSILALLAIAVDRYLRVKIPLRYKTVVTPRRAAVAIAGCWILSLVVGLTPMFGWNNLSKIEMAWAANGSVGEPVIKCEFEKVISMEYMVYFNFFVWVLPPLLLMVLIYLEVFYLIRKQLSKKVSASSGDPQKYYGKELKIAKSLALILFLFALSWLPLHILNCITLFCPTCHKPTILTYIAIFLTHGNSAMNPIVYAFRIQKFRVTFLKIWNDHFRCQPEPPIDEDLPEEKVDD
Procedure, shortened: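 Guinea pig heart membranes prepared in 50 mM Tris-HCl pH 7.4 and pretreated with adenosine deaminase 2 IU/mL for 30 min at 37 °C. Incubated with 1 nM [3H]CHA, membranes from 15 mg tissue, 120 min at 23 °C. Bound ligand separated by GF/B filtration; nonspecific binding defined with (R)-PIA. Six concentrations tested in triplicate; IC50 by probit analysis.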

[29] = species on record: Cavia porcellus; assay: Effect on the contractile force of spontaneously beating atria from Reserpine-treated guinea pigs as percentage variation from the control at concentration of 3 x 10E-6 M; format: functional; procedure, shortened: as §3
[30] = species on record: Cavia porcellus; assay: Effect on the contractile force of spontaneously beating atria from Reserpine-treated guinea pigs as percentage variation from the control at concentration of 10E-5 M; format: functional; procedure, shortened: as §3
[31] = species on record: Cavia porcellus; assay: Ionotropic Response to 8-Phenyltheophylline (3 x 10E-6 M) in Electrically driven Left atrium from Resperpine-Treated Guinea pigs at the concentration of 3 x 10E-5 M; format: functional, Cardiac atrium; procedure, shortened: as §2
[32] = species on record: Cavia porcellus; assay: Inotropic effect in electrically driven left atrium from reserpine-treated guinea pigs at concentration of 10E-4 M; format: functional, Cardiac atrium; procedure, shortened: as §1
[33] = species on record: Cavia porcellus; assay: Ionotropic Response to 8-Phenyltheophylline (3 x 10E-5 M) in Electrically driven Left atrium from Resperpine-Treated Guinea pigs at the concentration of 3 x 10E-4 M; format: functional, Cardiac atrium; procedure, shortened: as §2
[34] = species on record: Cavia porcellus; assay: Ionotropic Response to 8-Phenyltheophylline (3 x 10E-5 M) in Electrically driven Left atrium from Resperpine-Treated Guinea pigs at the concentration of 10E-4 M; format: functional, Cardiac atrium; procedure, shortened: as §2
[35] = species on record: Cavia porcellus; assay: Compound was evaluated for its effect on the frequency rate of spontaneously beating atria from Reserpine-treated guinea pigs as percentage variation from the control at concentration of 3 x 10E-4 M; format: functional; procedure, shortened: as §3
[36] = species on record: Cavia porcellus; assay: Ionotropic Response to 8-Phenyltheophylline (3 x 10E-6 M) in Electrically driven Left atrium from Resperpine-Treated Guinea pigs at the concentration of 3 x 10E-4 M; format: functional, Cardiac atrium; procedure, shortened: as §2
[37] = species on record: Cavia porcellus; assay: Effect on the frequency rate of spontaneously beating atria from Reserpine-treated guinea pigs as percentage variation from the control at concentration of 10E-6 M; format: functional; procedure, shortened: as §3

SMILES: COC(=O)c1cnc(N(C)C)nc1Cc1ccccc1
- Variation [1]: 4.85%
- Variation [2]: 14.9%
- Variation [3]: -48.3%
- Variation [4]: -55.28%
- Variation [5]: 11%
- Variation [6]: 0%
- Variation [7]: -33.52%
- Variation [8]: -3.33%
- Variation [9]: -22.2%
- Variation [10]: 20.2%
- Variation [11]: 19%
- Variation [12]: -5.21%
- Variation [13]: 0%
- Variation [14]: -100%
- Variation [15]: -6.54%
- Variation [16]: -6.66%
- Variation [17]: -13.54%
- Variation [18]: -100%
- Variation [19]: -4.34%
- Variation [20]: -8.03%
- Variation [21]: -9.37%
- Variation [22]: 0%
- Variation [23]: 0%
- Variation [24]: -16.06%
- Variation [25]: -6.66%
- Variation [26]: 7.45%
- Variation [27]: -100%
- IC50 [28]: 21.3 µM
- Variation [29]: 5.83%
- Variation [30]: 8.97%
- Variation [31]: 8.79%
- Variation [32]: -14.2%
- Variation [33]: -11%
- Variation [34]: 2.72%
- Variation [35]: -55.15%
- Variation [36]: -28.9%
- Variation [37]: 0%
